Read-outs that look alike come from different tables or passages of the source. Some results are limits rather than exact numbers.

20 compounds from article PMC9052575 (RSC Advances, 2020) can be followed below.

The test system of assay [1] is MCF-7 cells. The assay is described as follows: MTT anti-proliferative assay, MCF-7. The note with it: for IC50: read-out: IC50 against MCF-7 cells. Type of assay: cell-based, human.
Assay [2] relates to MDA-MB-231 cells. Kind of assay: MTT anti-proliferative assay, MDA-MB-231. Type of assay: cell-based, human. To be noted: read-out: IC50 against MDA-MB-231 cells. A general note: Tetrazolium assays rely on reduction of a dye to a coloured formazan, in cell work by metabolically active cells.
The subject of assay [3] is HEK-293 cells. The assay is described as follows: MTT toxicity assay, normal/non-tumor HEK-293 cells. Type of assay: cell-based. The note with it: Homo sapiens, HEK293, read-out: IC50 against HEK-293 cells. The gist of the method:
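HEK-293 cells seeded at 5000 cells/well in triplicate. After 24 h, exposed for 24 h at 37 °C and 5% CO2 to test compound at 1–100 μM, diluted in complete DMEM. MTT (5 mg mL−1 stock in PBS) added for 2 h, then 10% SDS/10 mM HCl for 16 h at 37 °C. OD read at 570 nm.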

Where [4] appears, read: MTT assay, 24 hours treatment, 1-100 μM.

As to `COc1ccc(/C=C/C(=O)c2ccc(OCc3cn(CCN4C(=O)c5cccc6cccc(c56)C4=O)nn3)cc2)cc1` [12b, (E)-2-(2-(4-((4-(3-(4-Methoxyphenyl)acryloyl)phenoxy)methyl)-1H-1,2,3-triazol-1-yl)ethyl)-1H-benzo[de]isoquinoline-1,3(2H)-dione], the IC50 – broadly, the concentration at which inhibition is half-maximal – in assay [1] (Homo sapiens, MCF7, 24 h) is greater than 100 µM; in assay [2] (Homo sapiens, MDA-MB-231, 24 h), greater than 100 µM.

Turning to `COc1ccc(OC)c(/C=C/C(=O)c2ccc(OCc3cn(CCN4C(=O)c5cccc6cccc(c56)C4=O)nn3)cc2)c1` [12c, (E)-2-(2-(4-((4-(3-(2,5-Dimethoxyphenyl)acryloyl)phenoxy)methyl)-1H-1,2,3-triazol-1-yl)ethyl)-1H-benzo[de]isoquinoline-1,3(2H)-dione], the IC50 in assay [1] (Homo sapiens, MCF7, 24 h) was greater than 100 µM; in assay [2] (Homo sapiens, MDA-MB-231, 24 h), greater than 100 µM.

Turning to `O=C(/C=C/c1ccc([N+](=O)[O-])cc1)c1ccc(OCc2cn(CCN3C(=O)c4cccc5cccc(c45)C3=O)nn2)cc1` [12d, (E)-2-(2-(4-((4-(3-(4-Nitrophenyl)acryloyl)phenoxy)methyl)-1H-1,2,3-triazol-1-yl)ethyl)-1H-benzo[de]isoquinoline-1,3(2H)-dione], the IC50 in assay [1] (Homo sapiens, MCF7, 24 h) is greater than 100 µM; in assay [2] (Homo sapiens, MDA-MB-231, 24 h), greater than 100 µM.

For `O=C(C=Cc1ccccc1)c1ccc(OCc2cn(CCCN3C(=O)c4cccc5cccc(c45)C3=O)nn2)cc1` [12e, 2-(3-(4-((4-Cinnamoylphenoxy)methyl)-1H-1,2,3-triazol-1-yl)propyl)-1H-benzo[de]isoquinoline-1,3(2H)-dione], the IC50 is greater than 100 µM in assay [1] (Homo sapiens, MCF7, 24 h) and greater than 100 µM in assay [2] (Homo sapiens, MDA-MB-231, 24 h).

On to `COc1ccc(/C=C/C(=O)c2ccc(OCc3cn(CCCN4C(=O)c5cccc6cccc(c56)C4=O)nn3)cc2)cc1` [12f, (E)-2-(3-(4-((4-(3-(4-Methoxyphenyl)acryloyl)phenoxy)methyl)-1H-1,2,3-triazol-1-yl)propyl)-1H-benzo[de]isoquinoline-1,3(2H)-dione], for which the IC50 in assay [1] (Homo sapiens, MCF7, 24 h) was greater than 100 µM; in assay [2] (Homo sapiens, MDA-MB-231, 24 h), greater than 100 µM.

Take `COc1ccc(OC)c(/C=C/C(=O)c2ccc(OCc3cn(CCCN4C(=O)c5cccc6cccc(c56)C4=O)nn3)cc2)c1` [12g, (E)-2-(3-(4-((4-(3-(2,5-Dimethoxyphenyl)acryloyl)phenoxy)methyl)-1H-1,2,3-triazol-1-yl)propyl)-1H-benzo[de]isoquinoline-1,3(2H)-dione]: the IC50 was greater than 100 µM in assay [1] (Homo sapiens, MCF7, 24 h) and greater than 100 µM in assay [2] (Homo sapiens, MDA-MB-231, 24 h).

As to `O=C(/C=C/c1ccc([N+](=O)[O-])cc1)c1ccc(OCc2cn(CCCN3C(=O)c4cccc5cccc(c45)C3=O)nn2)cc1` [12h, (E)-2-(3-(4-((4-(3-(4-nitrophenyl)acryloyl)phenoxy)methyl)-1H-1,2,3-triazol-1-yl)propyl)-1H-benzo[de]isoquinoline-1,3(2H)-dione], the IC50 is greater than 100 µM in assay [1] (Homo sapiens, MCF7, 24 h) and greater than 100 µM in assay [2] (Homo sapiens, MDA-MB-231, 24 h).

In the case of `CC(=O)N1N=C(c2ccc(OCc3cn(CCN4C(=O)c5cccc6cccc(c56)C4=O)nn3)cc2)CC1c1ccccc1` (stereo not shown) [13a, 2-(2-(4-((4-(1-Acetyl-5-phenyl-4,5-dihydro-1H-pyrazol-3-yl)phenoxy)methyl)-1H-1,2,3-triazol-1-yl)ethyl)-1H-benzo[de]isoquinoline-1,3(2H)-dione], the IC50 was greater than 100 µM in assay [1] (Homo sapiens, MCF7, 24 h) and greater than 100 µM in assay [2] (Homo sapiens, MDA-MB-231, 24 h).

For the compound `COc1ccc(C2CC(c3ccc(OCc4cn(CCN5C(=O)c6cccc7cccc(c67)C5=O)nn4)cc3)=NN2C(C)=O)cc1` (stereo not shown) [13b, 2-(2-(4-((4-(1-Acetyl-5-(4-methoxyphenyl)-4,5-dihydro-1H-pyrazol-3-yl)phenoxy)methyl)-1H-1,2,3-triazol-1-yl)ethyl)-1H-benzo[de]isoquinoline-1,3(2H)-dione], the IC50 in assay [1] (Homo sapiens, MCF7, 24 h) was greater than 100 µM; in assay [2] (Homo sapiens, MDA-MB-231, 24 h) it was greater than 100 µM.

Regarding `COc1ccc(OC)c(C2CC(c3ccc(OCc4cn(CCN5C(=O)c6cccc7cccc(c67)C5=O)nn4)cc3)=NN2C(C)=O)c1` (stereo not shown) [13c, 2-(2-(4-((4-(1-Acetyl-5-(2,5-dimethoxyphenyl)-4,5-dihydro-1H-pyrazol-3-yl)phenoxy)methyl)-1H-1,2,3-triazol-1-yl)ethyl)-1H-benzo[de]isoquinoline-1,3(2H)-dione], the IC50 in assay [1] (Homo sapiens, MCF7, 24 h) is greater than 100 µM; in assay [2] (Homo sapiens, MDA-MB-231, 24 h) it was greater than 100 µM.

Consider `CC(=O)N1N=C(c2ccc(OCc3cn(CCN4C(=O)c5cccc6cccc(c56)C4=O)nn3)cc2)CC1c1ccc([N+](=O)[O-])cc1` (stereo not shown) [13d, 2-(2-(4-((4-(1-Acetyl-5-(4-nitrophenyl)-4,5-dihydro-1H-pyrazol-3-yl)phenoxy)methyl)-1H-1,2,3-triazol-1-yl)ethyl)-1H-benzo[de]isoquinoline-1,3(2H)-dione], for which the IC50 in assay [1] (Homo sapiens, MCF7, 24 h) is greater than 100 µM; in assay [2] (Homo sapiens, MDA-MB-231, 24 h) it was greater than 100 µM.

With `CC(=O)N1N=C(c2ccc(OCc3cn(CCCN4C(=O)c5cccc6cccc(c56)C4=O)nn3)cc2)CC1c1ccccc1` (stereo not shown) [13e, 2-(3-(4-((4-(1-Acetyl-5-phenyl-4,5-dihydro-1H-pyrazol-3-yl)phenoxy)methyl)-1H-1,2,3-triazol-1-yl)propyl)-1H-benzo[de]isoquinoline-1,3(2H)-dione], the IC50 in assay [1] (Homo sapiens, MCF7, 24 h) was greater than 100 µM; in assay [2] (Homo sapiens, MDA-MB-231, 24 h), greater than 100 µM.

Turning to `COc1ccc(C2CC(c3ccc(OCc4cn(CCCN5C(=O)c6cccc7cccc(c67)C5=O)nn4)cc3)=NN2C(C)=O)cc1` (stereo not shown) [13f, 2-(3-(4-((4-(1-Acetyl-5-(4-methoxyphenyl)-4,5-dihydro-1H-pyrazol-3-yl)phenoxy)methyl)-1H-1,2,3-triazol-1-yl)propyl)-1H-benzo[de]isoquinoline-1,3(2H)-dione], the IC50 in assay [1] (Homo sapiens, MCF7, 24 h) is 98.1 µM; in assay [2] (Homo sapiens, MDA-MB-231, 24 h), greater than 100 µM; in assay [3] it was greater than 100 µM. For the same compound, in assay [1] (setting [4]), the “IC50 against MCF-7 cells” value was “moderate cytotoxicity”.

With `COc1ccc(OC)c(C2CC(c3ccc(OCc4cn(CCCN5C(=O)c6cccc7cccc(c67)C5=O)nn4)cc3)=NN2C(C)=O)c1` (stereo not shown) [13g, 2-(3-(4-((4-(1-Acetyl-5-(2,5-dimethoxyphenyl)-4,5-dihydro-1H-pyrazol-3-yl)phenoxy)methyl)-1H-1,2,3-triazol-1-yl)propyl)-1H-benzo[de]isoquinoline-1,3(2H)-dione], the IC50 in assay [1] (Homo sapiens, MCF7, 24 h) is 62.2 µM; in assay [2] (Homo sapiens, MDA-MB-231, 24 h) it was greater than 100 µM; in assay [3] it was greater than 100 µM. In addition, the “IC50 against MCF-7 cells” value in assay [1] (setting [4]) is “moderate cytotoxicity”.

Regarding `CC(=O)N1N=C(c2ccc(OCc3cn(CCCN4C(=O)c5cccc6cccc(c56)C4=O)nn3)cc2)CC1c1ccc([N+](=O)[O-])cc1` (stereo not shown) [13h, 2-(3-(4-((4-(1-Acetyl-5-(4-nitrophenyl)-4,5-dihydro-1H-pyrazol-3-yl)phenoxy)methyl)-1H-1,2,3-triazol-1-yl)propyl)-1H-benzo[de]isoquinoline-1,3(2H)-dione], the IC50 in assay [1] (Homo sapiens, MCF7, 24 h) was greater than 100 µM; in assay [2] (Homo sapiens, MDA-MB-231, 24 h), greater than 100 µM.

Turning to `O=C(/C=C/[c-]1cccc1)c1ccc(OCc2cn(CCN3C(=O)c4cccc5cccc(c45)C3=O)nn2)cc1.[Fe+2].c1cc[cH-]c1` [14a, (E)-2-(2-(4-((4-(3-Ferrocenyl-acryloyl)phenoxy)methyl)-1H-1,2,3-triazol-1-yl)ethyl)-1H-benzo[de]isoquinoline-1,3(2H)-dione], the IC50 in assay [1] (setting [4]) and in assay [2] (setting [4]) was greater than 100 µM in each case.

As to `CC(CN1C(=O)c2cccc3cccc(c23)C1=O)n1cc(COc2ccc(C(=O)/C=C/[c-]3cccc3)cc2)nn1.[Fe+2].c1cc[cH-]c1` (stereo not shown) [14b, (E)-2-(2-(4-((4-(3-Ferrocenyl-acryloyl)phenoxy)methyl)-1H-1,2,3-triazol-1-yl)propyl)-1H-benzo[de]isoquinoline-1,3(2H)-dione], the IC50 in assay [1] (setting [4]) and in assay [2] (setting [4]) was greater than 100 µM in each case.

With `CC(=O)N1N=C(c2ccc(OCc3cn(CCN4C(=O)c5cccc6cccc(c56)C4=O)nn3)cc2)CC1[c-]1cccc1.[Fe+2].c1cc[cH-]c1` (stereo not shown) [15a, 2-(2-(4-((4-(1-Acetyl-5-ferrocenyl-4,5-dihydro-1H-pyrazol-3-yl)phenoxy)methyl)-1H-1,2,3-triazol-1-yl)ethyl)-1H-benzo[de]isoquinoline-1,3(2H)-dione], the IC50 in assay [1] (setting [4]) and in assay [2] (setting [4]) was greater than 100 µM each time.

Consider `CC(=O)N1N=C(c2ccc(OCc3cn(C(C)CN4C(=O)c5cccc6cccc(c56)C4=O)nn3)cc2)CC1[c-]1cccc1.[Fe+2].c1cc[cH-]c1` (stereo not shown) [15b, 2-(2-(4-((4-(1-Acetyl-5-ferrocenyl-4,5-dihydro-1H-pyrazol-3-yl)phenoxy)methyl)-1H-1,2,3-triazol-1-yl)propyl)-1H-benzo[de]isoquinoline-1,3(2H)-dione], for which the 50% inhibitory concentration (IC50) in assay [1] (setting [4]) and in assay [2] (setting [4]) was greater than 100 µM each time.

Regarding `CC1=CC(=O)c2c(O)cccc2C1=O` [Plumbagin, reference compound], the IC50 in assay [1] (Homo sapiens, MCF7, 24 h) came out at 3.5 µM.
